Compound activity deposited in PubChem BioAssay by several laboratories.
An excerpt weighted towards active compounds, which were near 2.6% of everything screened.
Lipid droplet: hepatic lipid droplet formation modulation; AML12 mouse hepatocytes, oleate lipid droplets, BODIPY imaging; inhibition, % at 6.5 µM; hit rate 0.4% among 240,000;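 active = lipid droplet intensity inhibited by at least 50%, with more than 500 cells counted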
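Test system: AML12 hepatocytes (mouse); reagent: oleate loading, 100 µM; dosing: one dose, 6.5 µM compound; incubation: overnight exposure; signal: fluorescence imaging, 20x objective, two fields per well; read-out basis: % inhibition of corrected integrated BODIPY droplet signal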
MEKK3 PB1 HTS: modulators (inhibitors or enhancers) of MEK5 binding to human MEKK3 PB1 domain; Q99759; bead-based flow cytometry, Alexa488-MEK5 binding to MEKK3; actives lie on both sides; 0 = blocked by unlabeled MEK5, 100 = vehicle; binding response (% of control), % at 10 µM; hit rate 1.4% among 290,000; AID 1529;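 active = binding response more than 3 SD above or below the average of its plate-row segment, actives on both sides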;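 note: Alexa488 bead fluorescence after subtracting the streptavidin-only scavenger bead signal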
Target sequence (Q99759 whole entry, looked up, the tested form may be a part): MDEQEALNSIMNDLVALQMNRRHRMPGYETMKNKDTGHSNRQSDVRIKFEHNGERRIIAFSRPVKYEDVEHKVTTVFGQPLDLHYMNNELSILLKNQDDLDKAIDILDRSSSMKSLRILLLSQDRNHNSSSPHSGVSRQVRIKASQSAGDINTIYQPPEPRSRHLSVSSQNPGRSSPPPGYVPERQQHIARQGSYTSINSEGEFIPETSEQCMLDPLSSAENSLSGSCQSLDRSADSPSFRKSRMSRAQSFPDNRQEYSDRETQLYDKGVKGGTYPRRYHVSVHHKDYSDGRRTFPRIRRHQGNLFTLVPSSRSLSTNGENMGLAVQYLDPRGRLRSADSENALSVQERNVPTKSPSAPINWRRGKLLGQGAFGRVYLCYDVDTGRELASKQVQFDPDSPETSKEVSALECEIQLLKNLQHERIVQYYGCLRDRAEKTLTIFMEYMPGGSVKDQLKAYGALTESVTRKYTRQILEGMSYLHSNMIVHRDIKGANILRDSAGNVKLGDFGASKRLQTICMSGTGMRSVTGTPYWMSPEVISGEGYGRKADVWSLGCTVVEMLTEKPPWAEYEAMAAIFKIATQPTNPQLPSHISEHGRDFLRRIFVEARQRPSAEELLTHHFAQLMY
MEKK2wt PB1 HTS: raises or lowers MEK5 binding to wildtype human MEKK2 PB1 domain; Q9Y2U5; bead flow cytometry, Alexa488-MEK5 binding to MEKK2 WT; actives lie on both sides; binding response (% of control), % at 10 µM; hit rate 1.1% among 290,000; AID 1531; in the data active = binding response below about 67% or above about 130%
MEKK2 mut-MEK5: signal of MEK5 binding to mutant human MEKK2 PB1 domain; bead flow cytometry, Alexa488-MEK5 binding to MEKK2 mutant; percent response, % at 10 µM; hit rate 0.35% among 290,000; AID 1530; in the data active = percent response above about 24%, passing the limit was not always enough
Hits are given with their value; 0 = inactive; ? = inconclusive; - = not tested or not shown; ! = not active in a repeat; [ ] = another dose, or the depositor's remark.

SMILES	Lipid droplet	MEKK3 PB1 HTS	MEKK2wt PB1 HTS	MEKK2 mut-MEK5
O=C(CSc1nccn1-c1cccc(Cl)c1)NO	0	0	0	0
O=C1c2cccc3c(N4CCCCC4)ccc(c23)C(=O)N1c1ccccn1	-	0	0	0
O=C(NCCNC(=O)c1ccccc1F)c1ccco1	0	0.0[inhibitor]	-12.0[inhibitor]	0
O=C1Nc2cc(C(=O)NCCN3CCCCCC3)ccc2S/C1=C\c1ccccc1	0	0	219.0	43.0
Oc1ccccc1-c1nc2c3ccccc3c3ccccc3c2[nH]1	0	0	-12.0	0
O=C(CN(Cc1ccc(F)cc1)C(=O)CCC(=O)Nc1nccs1)NCc1ccccc1	0	0	0	0
COc1ccc(C=O)cc1CSc1ccccn1	0	0	0	0
CCC1CCCCN1CCCNC(=O)CS(=O)(=O)Cc1nc(-c2cccc(OC)c2)oc1C (stereo not drawn)	0	0	140.0	0
CN(C)C(=O)CSc1nnc(NC(=O)CCc2ccccc2)s1	0	0	0	0
CCOCCCN(C)C1CCN(C(=O)c2oc3ccccc3c2NC(=O)Cc2ccc(F)cc2)CC1	0	0	0	0
NC(N)=N/N=C/c1ccc(OCc2ccccc2)c(OCc2ccccc2)c1	0	0	302.0	116.0
COCCn1c(-c2ccc(OC)cc2)cnc1N	-	0	-6.0	0
COc1cc(OC)c2c(-c3ccccc3)cc(=O)oc2c1C(CC(=O)N1CCN(c2ccccc2)CC1)c1ccc2c(c1)OCO2 (stereo not drawn)	0	131.0	145.0	0
O=C(NCCO)C(=O)NCC1OCCCN1S(=O)(=O)c1ccc2c(c1)OCCO2 (stereo not drawn)	0	0	0	0
CCN1CCN(Cc2ccc(NC(=O)c3cc(NC(=O)c4ccc5n[nH]nc5c4)cc(OC)c3)cc2C(F)(F)F)CC1	0	0	0	0
O=C(CCn1cccc(C(F)(F)F)c1=O)Nc1cccc(C(F)(F)F)c1	0	0	0	0
CC(=O)Nc1ccc(NC(=O)CSc2nc3ccccc3nc2N2CCCCC2)cc1	0	0	0	0
O=C(NCc1ccc(F)cc1)c1ccc2c(c1)S(=O)(=O)c1ccccc1C2=O	-	0	0	0
O=C(O)CSCC(=O)Nc1ccccc1SCCS(=O)(=O)c1ccc(Cl)cc1	0	0	0	0
COc1ccc(-c2csc(NC3CCCCC3)n2)c(OC)c1	0	0	-4.0[inhibitor]	0
CCN1CCN(c2cc(N3CCN(C(=O)c4ccco4)CC3)c3c4c(onc24)-c2ccccc2C3=O)CC1	0	78.0[inhibitor]	0	0
CN(CC1CCCN(CCc2cccc(C(F)(F)F)c2)C1)C(=O)c1cc2ccccc2o1 (stereo not drawn)	0	0	0	24.0
O=C(Nc1ccccc1N1CCCCC1)c1ccc(-c2ccc(Cl)cc2)o1	0	141.0	0	0
COc1ccccc1NS(=O)(=O)c1cc([N+](=O)[O-])ccc1N/N=C/c1c[nH]c2ccccc12	0	0	-1.0	0
COc1cccc(/C=N/N2CCN(C3c4ccccc4-c4ccccc43)CC2)c1O	57.3	0	0	0
SMILES	Lipid droplet	MEKK3 PB1 HTS	MEKK2wt PB1 HTS	MEKK2 mut-MEK5
Cc1ccc(NC(=S)N(CCCN2CCCC2)Cc2cccn2Cc2ccc(Cl)cc2)cc1C	0	0	228.0	74.0
CCCCN(CC)C(=O)Cn1c(=O)sc2ccccc21	0	0	0	0
CCCCC(=O)NC(=S)Nc1nnn(CCC)n1	0	43.0[inhibitor]	0	0
CCCn1c(O)c(C=Nc2ccccc2)sc1=S	0	0	0	0
COc1ccc(CCN2CC(C(=O)NCCc3cccnc3)CCC2=O)cc1 (stereo not drawn)	0	0	0	0
COc1cc2c(cc1OC)CN(Cc1cc(OC)c(O)c(OC)c1)CC2	0	0	0	0
CCOC(=O)C1=C(CS(=O)(=O)c2ccc(F)cc2)NC(=O)NC1c1ccc(O)c(O)c1 (stereo not drawn)	0	0	0	0
CC1CC(C)CN(CCCNC(=O)c2ccc3c(c2)N(Cc2ccccc2)C(=O)c2ccccc2S3=O)C1 (stereo not drawn)	0	0	145.0	0
Cc1cccc(N2CCN(CCCNC(=O)c3ccc(NC(=O)C4=CSCCO4)cc3)CC2C)c1 (stereo not drawn)	0	0	0	0
O=C(NCc1ccccc1Cl)C1CCC(CNc2nc(=S)[nH]c3ccccc23)CC1 (stereo not drawn)	0	0	14.0	0
O=C(O)CCNc1cc(N2CCN(C(=O)c3ccco3)CC2)c2noc3c2c1C(=O)c1ccccc1-3	0	63.0[inhibitor]	48.0[inhibitor]	0
CNC(=O)c1ccc(NC(=O)Nc2ccccc2)cc1	0	0	0	0
Cc1nc(NC(=O)c2ccccc2)sc1-c1csc(NCc2ccccc2)n1	0	0	0	0
O=C(CN1CCC(NC(=O)Nc2ccccc2-c2ccccc2)CC1)NCc1ccco1	0	0	0	0
COc1cccc(/C=C2/Sc3ccc(C(=O)NCCN4CCCCCC4)cc3NC2=O)c1	0	0	280.0	71.0
COc1ccc2c([N+](=O)[O-])c(Cl)[nH]c2c1	0	0	-6.0	0
O=[N+]([O-])c1cccc(-c2nn(-c3ccccc3)cc2CO)c1	-	0	0	0
Cc1cc(C(=O)NCC23CC4CC(CC(C4)C2)C3)c(C)o1	0	0	0	0
Cc1ccc(CNC(=O)C2CCN(C(=O)Nc3ccc(C)cc3)CC2)cc1	0	0	0	0
CCN(CC)c1ccc(/C=N/N=C(N)N)c(O)c1	?	0	-	113.0
CC1Cc2cc(S(=O)(=O)N3CCC(C(N)=O)CC3)ccc2N1C(=O)C1CC1 (stereo not drawn)	0	2.0[inhibitor]	0.0[inhibitor]	0
COc1ccc(NC(=S)N(CCCN2CCCC2)Cc2cccn2Cc2ccc(Cl)cc2)cc1Cl	0	0	293.0	161.0
Cc1ccc(NC(=S)N(CCCN2CCCC2)Cc2cccn2Cc2ccc(Cl)cc2)cc1Cl	0	0	317.0	0
COc1ccc(N=C2O/C(=C/c3sc(=S)n(CC4CCCO4)c3O)N=C2C#N)cc1 (stereo not drawn)	0	0	33.0	0
O=C(NN=C1CCCCC1)c1ccccc1-n1cccc1	0	0	0	0
SMILES	Lipid droplet	MEKK3 PB1 HTS	MEKK2wt PB1 HTS	MEKK2 mut-MEK5
O=C(NCCc1nc2ccccc2[nH]1)/C(=C/c1ccc2c(c1)OCO2)NC(=O)c1ccc(Cl)cc1Cl	0	0	0	0
O=c1[nH]c(=S)[nH]c(O)c1N=Nc1ccc(-c2ccccc2)cc1[N+](=O)[O-]	0	0	-4.0	0
OC(COc1ccc(CNCCc2ccc(C(F)(F)F)cc2)cc1)CN1CCCCC1 (stereo not drawn)	0	0	150.0	0
O=Cc1c(C(=O)O)n(CC(=O)O)c2ccccc12	0	134.0	0	0
COc1ccc(NC(=O)C2CCC(=O)N2S(=O)(=O)c2ccc(C)cc2)cc1Cl (stereo not drawn)	0	0	0	0
O=C(Nc1ccc(Nc2ccncc2)cc1)c1ccc(Nc2ccnc3ccc([N+](=O)[O-])cc23)cc1	0	61.0[inhibitor]	72.0[inhibitor]	0
COc1ccc(CNC(=O)CCc2c[nH]c3ccccc23)cc1	0	0	0	0
CCN1/C(=C\C=C2\C(=O)N(c3ccccc3)C(=S)N2C)Sc2ccccc21	0	75.0[inhibitor]	44.0[inhibitor]	0
Cc1ccccc1-n1ncc2c1CC(C)(C)CC2NC(=O)c1cn[nH]c1C (stereo not drawn)	0	0	0	0
